Ecoli tolC = blocks growth of E. coli BW25113 tolC mutant; 65,000 compounds, 2.2% hits; growth inhibition, % at 10 µM (by protocol); AID 573; OD615;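 active = growth inhibition at or above a cutoff equal to the mean over every tested compound plus 3 SD, cut at about 60% in these data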;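 also: growth measured after 20 h incubation at 37 °C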
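Assay system: tolC-deleted E. coli BW25113. Medium: kanamycin-containing LB broth (50 µg/mL). Dosing: 10 µM final, single dose. Timing: bacterial growth with compound for 20 h at 37 °C. Detection: A615 absorbance measurement. Read-out basis: growth inhibition in percent.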
PostGolgi yeast = growth inhibition of a yeast mutant, post-Golgi transport screen; AID 739; inhibition, % at 10 µM; post-Golgi transport phenotypic cell assay; 98,000 compounds, 0.9% hits;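 also: yeast cells grown in 1536-well plates; yeast grown about 18 h at 30C before absorbance read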
Cav32 inh = inhibitors of human Cav3.2 T-type calcium channel; 100,000 compounds, 4% hits; Cav3.2-expressing cells, Fluo-4 calcium fluorescence FDSS; stronger effect = lower value; B-score at 10 µM; AID 449739;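 active = single-dose well whose peak fluorescence ratio is a statistical outlier from its plate by either plate-standardised score or position-corrected B-score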
Ecoli WT expand = growth inhibitors of E. coli BW25113 wild type. OD600 absorbance. growth inhibition, % at 100 µM. 98,000 compounds, 0.15% hits;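 active = growth inhibition above about 50% at one test dose, limit read from the data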;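 also: growth measured after 20 h incubation at 37 °C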
PostGolgi ctrl = inhibits growth of the yeast control strain; efflux-deficient yeast background strain, growth absorbance A615, 16 h; inhibition, % at 10 µM; 98,000 compounds, 5% hits
PTK2B oligo ant = blocks oligomerization of human Pyk2 in cells | 99,000 compounds, 0.83% hits | AID 1347419 | Q293 cells, Pyk2 FERM NanoBiT luminescence; stronger effect = lower value | z-score (the deposit names both 25 µM and 10 µM) | Q14289;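 active = Z-score of -3 or lower, scaled per plate to the spread of control and sample wells; inactive = z-score above -3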;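 also: negative z-score means lost luminescence so less FERM oligomerization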
* hit, by the source's call; . = no result given. Compounds with a hit are over-represented: about 8.7% of the library has one in this group of screens. Rule as the data show it, unless noted: active = inhibition above about 30%; inactive = the rest.

SMILES	Ecoli tolC	PostGolgi yeast	Cav32 inh	Ecoli WT expand	PostGolgi ctrl	PTK2B oligo ant
CN1C(=O)C(=Cc2ccccc2Oc2ccc(Cl)c(F)c2)C(=O)N(C)C1=O	.	0.0	-4.75*	20.0	4.1	-4.45*
CC(=O)Nc1ccc(OC(=O)N(C)C)cc1	-17.2	5.6	1.13	-6.0	1.8	0.93
CC(C)Oc1ccc(C2C(C#N)=C(N)Oc3c2c(=O)oc2ccccc32)cc1 (configuration not stated)	.	-3.2	-0.00996	9.0	-4.6	-2.14
COc1ccc(C2C(C#N)=C(N)Oc3c2c(=O)oc2ccccc32)cc1Cn1cc([N+](=O)[O-])cn1 (configuration not stated)	.	5.2	.	-6.0	10.8	-0.45
CN1C(=O)N(C)C(=O)C2(Sc3ccccc3C2=O)C1=O	-6.0	4.5	0.111	5.0	-0.6	-1.32
CC(=NCCN1CCOCC1)c1c(O)n(C2CCCCC2)c(=O)[nH]c1=O	-4.5	3.9	1.81	-2.0	5.8	-0.86
CCCCCCn1c(O)c(C=NC2CCN(Cc3ccccc3)CC2)c(=O)[nH]c1=O	8.1	-4.3	-3.31*	-10.0	7.0	0.26
CCCCn1c(N)c(C(=O)NCCN2CCOCC2)c2nc3ccccc3nc21	11.6	1.8	-0.324	10.0	7.5	-1.81
C[n+]1ccc(-c2ccncc2)cc1	-14.5	-21.4	0.57	0.0	3.5	1.27
CCCC(C)C1C(C#N)=C(N)Oc2c1c(=O)oc1ccccc21 (configuration not stated)	14.2	6.1	.	-7.0	36.2*	-1.19
Cn1c2ccccc2c2c(C(=O)N3CCC4(CC3)OCCO4)cn(C3CCCC3)c(=O)c21	-12.2	32.9*	0.274	11.0	4.1	-0.28
CCOC(=O)c1c(N)n(CCN2CCCCC2)c2nc3ccccc3nc12	8.8	-1.8	-0.42	5.0	0.4	1.06
CN(CC1COc2ccccc2O1)c1nc(-c2cccnc2)nc2ccccc12 (configuration not stated)	24.0	5.8	-2.05	4.0	69.6*	-1.89
Cc1ccc(CN2C(=O)NC(=O)C3(Cc4c(nc5ccccn5c4=O)N4CCCCCC43)C2=O)cc1 (configuration not stated)	74.0*	-1.2	-1.41	-8.0	13.0	-1.56
CN1CCC(N(C)c2nc(-c3ccc([N+](=O)[O-])cc3)nc3ccccc23)CC1	.	-8.1	.	6.0	-3.0	-0.17
O=C1CN=C(c2ccccc2)c2ccccc2N1Cc1ccc(C(F)(F)F)cc1	.	3.3	-2.9	2.0	41.7*	-2.84
Cc1cccc(C2=NCC(=O)N(CC(=O)NCc3ccco3)c3sc4c(c32)CCCC4)c1	24.6	-8.0	-3.93*	3.0	-0.8	-0.49
Cc1ccc(C(=O)Nc2ccc(-n3ccnc3P(=O)(O)c3ccccc3)cc2)cc1	.	10.8	1.16	0.0	6.6	0.41
Cc1ccc(-n2nc(C)c(C3C(C#N)=C(N)Oc4c3c(=O)oc3ccccc43)c2Cl)cc1 (configuration not stated)	.	7.5	.	-8.0	38.9*	.
COc1ccc(CCNC(=O)c2c(N)n(CCN3CCOCC3)c3nc4ccccc4nc23)cc1	50.2	-3.1	0.668	-9.0	35.3*	0.6
CC1(C)C2CC=C(CN3CCOCC3)C1C2 (configuration not stated)	-11.9	-0.8	0.441	1.0	8.7	1.47
Nc1c(C(=O)NCCc2ccccc2)c2nc3ccccc3nc2n1CCN1CCOCC1	89.8*	50.2*	-0.373	-23.0	40.0*	1.91
COC1C(OC(=O)c2ccc(C)[nH]2)C(O)C(Oc2ccc3c(O)c(NC(=O)c4ccc(O)c(CC=C(C)C)c4)c(=O)oc3c2Cl)OC1(C)C (configuration not stated)	.	.	-0.0731	.	.	.
CCC(=NCc1ccc2c(c1)OCO2)c1c(O)n(C2CCCCC2)c(=O)[nH]c1=O	74.7*	21.5	-5.77*	-6.0	66.9*	-2.98
O=c1[nH]c(=O)n(CCC2=CCCCC2)c(O)c1C=NC1CCN(Cc2ccccc2)CC1	24.0	-5.1	1.86	-3.0	-4.8	0.97
O=C(CN1C(=O)CN=C(c2ccccc2Cl)c2cc(Cl)ccc21)NCc1ccco1	2.0	2.8	-2.99	-4.0	31.1*	-0.6
COc1ccc(C2=NCC(=O)N(CC(=O)NCc3ccco3)c3sc4c(c32)CCCC4)cc1	19.4	-4.5	-3.48	2.0	8.4	-0.02
CN(C)c1cc(N)c2c(n1)CCC2 (tested in a mixture with another compound)	-12.8	-9.8	0.595	-6.0	3.6	-0.08

Screening results as filed in PubChem BioAssay.
